Source: ChEMBL document CHEMBL5154854, “Identification of a Vitamin-D Receptor Antagonist, MeTC7, which Inhibits the Growth of Xenograft and Transgenic Tumors In Vivo” (J Med Chem, 2022)
Active and inactive are the calls of the source. The rule behind the calls is not given here.

Tests used:
[1] = system: 2008; assay: Induction of apoptosis in human 2008 cells assessed as cleaved PARP1 expression levels at 250 nM incubated for 18 hrs by western blot analysis (reference value: 4%); assay type: functional
[2] = system: BXPC-3; assay: Anti-tumor activity against human BXPC-3 cells xenografted in NSG mouse assessed as reduction in tumor growth at 10 mg/kg, ip measured on day 18; assay type: functional, organism-based; conditions: time 18.0 day
In short: (§1)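 NSG mice implanted subcutaneously with 1 million D283, PANC-1 or BXPC-3 cells in matrigel/DMEM 1:1; once palpable, 10 mg/kg IP M–F vs vehicle; volume (length × width2)[…], % change; endpoint 2000 mm3; tumors excised and weighed; unpaired t-test.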

[3] = Toxicity in TH-MYCN +/+ transgenic neuroblastoma 129x1/SvJ.Tg (TH-MYCN)41Waw/Nci mouse model assessed as effect on CD8+ cells population at 10 mg/kg, ip qd by flow cytometry; assay type: organism-based; conditions: in vivo
In short: (§2)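 Immune cells isolated from TH-MYCN tumor-bearing mice treated with vehicle or compound; CD45+, CD4+, CD8+, macrophage, patrolling monocyte/DC and CD11b+ populations quantified by flow cytometry with characterized markers.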

[4] = target: T1, Vitamin D3 receptor (Homo sapiens) (UniProt P11473); assay: Antagonist activity at VDR in human BE2C cells assessed as reduction in MYCN expression at 1 uM incubated for 24 hrs by western blot analysis relative to control; assay type: cell-based; conditions: filed as antagonist
T1 sequence (whole entry): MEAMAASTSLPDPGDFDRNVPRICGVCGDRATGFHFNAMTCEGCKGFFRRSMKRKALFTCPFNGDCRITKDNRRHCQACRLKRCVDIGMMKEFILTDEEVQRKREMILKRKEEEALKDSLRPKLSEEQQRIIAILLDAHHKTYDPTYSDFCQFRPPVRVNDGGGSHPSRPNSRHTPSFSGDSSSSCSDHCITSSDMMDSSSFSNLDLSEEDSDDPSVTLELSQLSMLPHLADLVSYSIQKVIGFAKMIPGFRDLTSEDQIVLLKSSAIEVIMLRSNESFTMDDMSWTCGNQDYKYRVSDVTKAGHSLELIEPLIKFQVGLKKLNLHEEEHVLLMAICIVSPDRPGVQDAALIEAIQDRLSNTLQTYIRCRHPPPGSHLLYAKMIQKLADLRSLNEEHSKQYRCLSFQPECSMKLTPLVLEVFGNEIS
In short: (§3)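 BE(2)-C cells given 1 μM for 24 h; immunoblot with β-actin or α-tubulin loading control; normalized densitometry.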

[5] = system: BE(2)-C; assay: Cytotoxicity against human BE2C cells assessed as reduction in cell viability incubated for 48 hrs by MTS assay; assay type: functional, cell-based; conditions: dose 0.1-10 µM, DDE = dose-dependent effect
In short: (§4)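 Neuroblastoma lines seeded 5,000 cells/well, attached overnight, treated 48 h in complete medium (DMSO ≤0.2%); MTS reagent 1:10 in fresh RPMI 2–4 h, absorbance 490 nm.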

[6] = system: Kelly; assay: Cytotoxicity against human Kelly cells assessed as reduction in cell viability incubated for 48 hrs by MTS assay; assay type: functional, cell-based; conditions: dose 0.1-10 µM, DDE = dose-dependent effect; in short: as §4
[7] = target: T1, Vitamin D3 receptor (Homo sapiens); assay: Antagonist activity at VDR in human BE2C cells assessed as reduction in cyclin-D expression at 1 uM incubated for 24 hrs by western blot analysis relative to control; assay type: cell-based; conditions: filed as antagonist; in short: as §3
[8] = Toxicity in TH-MYCN +/+ transgenic neuroblastoma 129x1/SvJ.Tg (TH-MYCN)41Waw/Nci mouse model assessed as effect on patrolling monocytes/DC+ cells population at 10 mg/kg, ip qd by flow cytometry; assay type: organism-based; conditions: in vivo; in short: as §2
[9] = system: ES-2; assay: Anti-tumor activity against human ES2 cells xenografted in NSG mouse assessed as reduction in tumor volume at 10 mg/kg, ip measured upto 30 days; assay type: functional, organism-based; conditions: time <= 30.0 day
In short: (§5)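 NSG mice, 6–8 weeks, injected subcutaneously in right flank with ES2 (250,000) or SH-SY5Y/BE(2)C (1 million) cells in cold matrigel/serum-free RPMI 1:1. Once palpable, 10 mg/kg IP M–F vs vehicle; volume (length × width2)[…]; BE(2)C and ES2 monitored alternate days; endpoint 2000 mm3; % change in volume, t-test.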

[10] = system: HEK-293T; assay: Cytotoxicity against HEK-293T cells assessed as inhibition of cell proliferation upto 100 uM incubated for 18 hrs by MTS assay; assay type: toxicity, cell-based; conditions: human
[11] = system: D283 Med; assay: Anti-tumor activity against human D283 Med cells xenografted in NSG mouse assessed as reduction in tumor size at 10 mg/kg, ip measured on day 12; assay type: functional, organism-based; conditions: time 12.0 day; in short: as §1
[12] = system: IGROV-1; assay: Cytotoxicity against human IGROV-1 cells assessed as reduction in cell viability incubated for 24 hrs by MTS assay; assay type: functional, cell-based; conditions: dose 0.25-1.25 µM, DDE = dose-dependent effect
In short: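 Ovarian lines seeded 5,000 cells/well, attached overnight, treated 24 h in complete medium (DMSO ≤0.2%); MTS reagent 1:10 in fresh RPMI 2–4 h, absorbance 490 nm; triplicate, % of DMSO-treated cells.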

[13] = Anti-tumor activity against human SK-OV-3 cells xenografted in nude mouse assessed as animal survival at 10 mg/kg, ip measured upto 36 days; conditions: SK-OV-3, 864 h
[14] = system: Mus musculus; assay: Anti-tumor activity against TH-MYCN +/+ transgenic neuroblastoma 129x1/SvJ.Tg (TH-MYCN)41Waw/Nci mouse model assessed as reduction in tumor growth at 10 mg/kg, ip measured upto 7 days by ultrasound imaging analysis; assay type: functional, organism-based; conditions: time <= 7.0 day
In short: (§6)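 Homozygous TH-MYCN+/+ mice (129×1/SvJ background, genotyped) with spontaneous neuroblastoma dosed IP, vehicle n = 7, 10 mg/kg n = 8, six treatments; a 100 mg/kg group got three. Tumor burden by abdominal ultrasound under 1–3% isoflurane; tumors excised and weighed at end; groups compared by t-test.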

[15] = Toxicity in NSG mouse xenografted with human ES2 cells assessed as body weight change at 10 mg/kg, ip measured upto 30 days; assay type: organism-based; conditions: in vivo, 720 h, time < 30 day
[16] = system: SK-OV-3; assay: Anti-tumor activity against human SK-OV-3 cells xenografted in nude mouse assessed as reduction in tumor growth at 10 mg/kg, ip measured for 1 to 39 days; conditions: time 1-39 day
[17] = Toxicity in TH-MYCN +/+ transgenic neuroblastoma 129x1/SvJ.Tg (TH-MYCN)41Waw/Nci mouse model assessed as effect on macrophage population at 10 mg/kg, ip qd by flow cytometry; assay type: organism-based; conditions: in vivo; in short: as §2
[18] = system: BE(2)-C; assay: Anti-tumor activity against human BE2C cells xenografted in NSG mouse assessed as reduction in tumor volume at 10 mg/kg, ip measured for 5 to 8 days; assay type: functional, organism-based; conditions: time 5-8 day; in short: as §5
[19] = system: D283 Med; assay: Anti-tumor activity against human D283 Med cells xenografted in NSG mouse assessed as reduction in tumor volume at 10 mg/kg, ip measured on day 12; assay type: functional, organism-based; conditions: time 12.0 day; in short: as §1
[20] = Toxicity in TH-MYCN +/+ transgenic neuroblastoma 129x1/SvJ.Tg (TH-MYCN)41Waw/Nci mouse model assessed as effect on CD11b+ cells population at 10 mg/kg, ip qd by flow cytometry; assay type: organism-based; conditions: in vivo; in short: as §2
[21] = system: Mus musculus; assay: Anti-tumor activity against tumor cells in TH-MYCN +/+ neuroblastoma 129x1/SvJ.Tg (TH-MYCN)41Waw/Nci mouse model assessed as reduction in tumor volume administered intraperitoneally measured on day 7 by ultrasound imaging analysis; assay type: functional, organism-based; conditions: route ip, time 7.0 day, DDE = dose-dependent effect; in short: as §6

CC(C)CCC[C@@H](C)[C@H]1CC[C@@H]2[C@]1(C)CCC1[C@]23C=C[C@]2(C[C@@H](OC(=O)CBr)CC[C@]12C)n1c(=O)n(C)c(=O)n13 (stereo partly specified)
Activity [1]: 22.8% | Activity [2]: Active | Activity [3]: Non-Toxic | fold change (FC) [4]: 0.68 | Activity [5]: Dde | Activity [6]: Dde | fold change (FC) [7]: 0.8 | Activity [8]: Non-Toxic | Activity [9]: Active | Activity [10]: Non-Toxic | Activity [11]: Active | Activity [12]: Dde | survival at 10 mg/kg [13]: 100% | Activity [14]: Active | Activity [15]: Non-Toxic | Activity [16]: Active | Activity [17]: Non-Toxic | Activity [18]: Active | Activity [19]: Active | Activity [20]: Non-Toxic | Activity [21]: Dde
